Reference: ChEMBL document CHEMBL1142420, “Synthesis and DNA-cleaving activity of lactenediynes conjugated with DNA-complexing moieties” (2008)

Tests used:
COLO 205 = test: Cytotoxicity against human COLO205 cells after 48 hrs by SRB assay; format: functional; details: COLO 205, 48 h
How it was run: (§1)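 Run at NCI: cell lines exposed 48 h to a range of concentrations, with untreated controls under identical conditions. Growth measured by sulforhodamine B staining with colorimetric read-out. Percent growth computed from test, time-zero and control absorbances. GI50, TGI and LC50 read from PG versus log10 molar concentration as the concentrations giving PG = 50, 0 and -50.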

HCC 2998 = test: Cytotoxicity against human HCC2998 cells after 48 hrs by SRB assay; format: functional; details: HCC 2998, 48 h; how it was run: as §1
HT-29 = test: Cytotoxicity against human HT29 cells after 48 hrs by SRB assay; format: functional; details: HT-29, 48 h; how it was run: as §1
KM12 = test: Cytotoxicity against human KM12 cells after 48 hrs by SRB assay; format: functional; details: KM12, 48 h; how it was run: as §1
SW-620 = test: Cytotoxicity against human SW620 cells after 48 hrs by SRB assay; format: functional; details: SW-620, 48 h; how it was run: as §1
UACC-257 = test: Cytotoxicity against human UACC257 cells after 48 hrs by SRB assay; format: functional; details: UACC-257, 48 h; how it was run: as §1
OVCAR-4 = test: Cytotoxicity against human OVCAR4 cells after 48 hrs by SRB assay; format: functional; details: OVCAR-4, 48 h; how it was run: as §1
OVCAR-8 = test: Cytotoxicity against human OVCAR8 cells after 48 hrs by SRB assay; format: functional; details: OVCAR-8, 48 h; how it was run: as §1
786-0 = test: Cytotoxicity against human 786-0 cells after 48 hrs by SRB assay; format: functional; details: 786-0, 48 h; how it was run: as §1
ACHN = test: Cytotoxicity against human ACHN cells after 48 hrs by SRB assay; format: functional; how it was run: as §1
NCI/ADR-RES = test: Cytotoxicity against human NCI/ADR-RES cells after 48 hrs by SRB assay; format: functional; how it was run: as §1
BT-549 = test: Cytotoxicity against human BT549 cells after 48 hrs by SRB assay; format: functional; details: BT-549, 48 h; how it was run: as §1
SNB-75 = test: Cytotoxicity against human SNB75 cells after 48 hrs by SRB assay; format: functional; details: SNB-75, 48 h; how it was run: as §1
M14 = test: Cytotoxicity against human M14 cells after 48 hrs by SRB assay; format: functional; details: M14, 48 h; how it was run: as §1
Escherichia coli = test: Induction of plasmid pBR322 DNA cleavage assessed as concentration required to cleave 50% of DNA after 24 hrs by gel electrophoresis
How it was run: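 Supercoiled pBR322 (90% form I) diluted to 50 µg/mL (75 µM/bp) in pH 7.5 Tris 40 mM/EDTA 4 mM. Incubated 24 h at 37 °C, then run on agarose gel with ethidium bromide and viewed at 302 nm. Form I versus II+III quantified by densitometry after subtracting form II present in the control.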

A549 = test: Cytotoxicity against human A549 cells after 48 hrs by SRB assay; format: functional; details: A549, 48 h; how it was run: as §1
HOP-62 = test: Cytotoxicity against human HOP62 cells after 48 hrs by SRB assay; format: functional; details: HOP-62, 48 h; how it was run: as §1
NCI-H226 = test: Cytotoxicity against human NCI-H226 cells after 48 hrs by SRB assay; format: functional; details: NCI-H226, 48 h; how it was run: as §1
NCI-H23 = test: Cytotoxicity against human NCI-H23 cells after 48 hrs by SRB assay; format: functional; details: NCI-H23, 48 h, read-out: Log LC50 (the source's name) (converted)
How it was run: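 Run at NCI: cells exposed 48 h to a range of concentrations, with untreated controls under identical conditions. Growth measured by sulforhodamine B staining with colorimetric read-out. Percent growth (PG) calculated from absorbance at 48 h with drug, at time zero, and at 48 h without drug. Log molar concentration plotted against PG; GI50 at PG = 50, TGI at PG = 0, LC50 at PG = −50.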

NCI-H322M = test: Cytotoxicity against human NCI-H322M cells after 48 hrs by SRB assay; format: functional; how it was run: as §1
NCI-H460 = test: Cytotoxicity against human NCI-H460 cells after 48 hrs by SRB assay; format: functional; details: NCI-H460, 48 h; how it was run: as §1
[1] = read-out: Log LC50 (the source's name) (converted)

SMILES: CC(=O)O[C@@H]1C#C/C=C\C#CC[C@H]2C(=O)N(C(=O)OC(C)(C)C)[C@H]12
- GI50 (COLO 205): 39.8 µM
- CC50 (COLO 205; [1]): > 100 µM
- TGI (COLO 205; read-out: Log TGI (converted)): > 100 µM
- GI50 (HCC 2998): 34.7 µM
- CC50 (HCC 2998; [1]): > 100 µM
- TGI (HCC 2998; read-out: Log TGI (converted)): > 100 µM
- GI50 (HT-29): > 100 µM
- CC50 (HT-29; [1]): > 100 µM
- TGI (HT-29; read-out: Log TGI (converted)): > 100 µM
- GI50 (KM12): > 100 µM
- CC50 (KM12; [1]): > 100 µM
- TGI (KM12; read-out: Log TGI (converted)): > 100 µM
- GI50 (SW-620): 13.5 µM
- CC50 (SW-620; [1]): > 100 µM
- TGI (SW-620; read-out: Log TGI (converted)): > 100 µM
- CC50 (UACC-257; [1]): > 100 µM
- TGI (UACC-257; read-out: Log TGI (converted)): > 100 µM
- GI50 (UACC-257; read-out: pGI50 (converted)): 18.2 µM
- GI50 (OVCAR-4): > 100 µM
- CC50 (OVCAR-4; [1]): > 100 µM
- TGI (OVCAR-4; read-out: Log TGI (converted)): > 100 µM
- GI50 (OVCAR-8): 14.5 µM
- CC50 (OVCAR-8; [1]): > 100 µM
- TGI (OVCAR-8; read-out: Log TGI (converted)): 89.1 µM
- GI50 (786-0): 11.5 µM
- CC50 (786-0; [1]): > 100 µM
- TGI (786-0; read-out: Log TGI (converted)): 69.2 µM
- GI50 (ACHN): 2.63 µM
- CC50 (ACHN; [1]): > 100 µM
- TGI (ACHN; read-out: Log TGI (converted)): 25.7 µM
- GI50 (NCI/ADR-RES): 28.8 µM
- CC50 (NCI/ADR-RES; [1]): > 100 µM
- TGI (NCI/ADR-RES; read-out: Log TGI (converted)): > 100 µM
- GI50 (BT-549): 24.5 µM
- CC50 (BT-549; [1]): > 100 µM
- TGI (BT-549; read-out: Log TGI (converted)): > 100 µM
- GI50 (SNB-75): 38 µM
- CC50 (SNB-75; [1]): > 100 µM
- TGI (SNB-75; read-out: Log TGI (converted)): > 100 µM
- GI50 (M14): 39.8 µM
- CC50 (M14; [1]): > 100 µM
- TGI (M14; read-out: Log TGI (converted)): > 100 µM
- CS50 (Escherichia coli): 40 µM
- GI50 (A549): 28.2 µM
- CC50 (A549; [1]): > 100 µM
- TGI (A549; read-out: Log TGI (converted)): > 100 µM
- GI50 (HOP-62): 5.01 µM
- CC50 (HOP-62; [1]): > 100 µM
- TGI (HOP-62; read-out: Log TGI (converted)): 38 µM
- GI50 (NCI-H226): 39.8 µM
- CC50 (NCI-H23): > 100 µM
- GI50 (NCI-H322M): > 100 µM
- CC50 (NCI-H322M; [1]): > 100 µM
- TGI (NCI-H322M; read-out: Log TGI (converted)): > 100 µM
- GI50 (NCI-H460): 0.0933 µM
- CC50 (NCI-H460; [1]): > 100 µM
- TGI (NCI-H460; read-out: Log TGI (converted)): > 100 µM
